The list is not random: actives were taken first. Their share in the collection is about 4.8%.
STAT1 activator – activators of IFN-gamma induced STAT1 signaling. NIH 3T3 STAT1-luciferase reporter, luminescence; 100% = IFN-gamma alone, no compound. activation (% of control), % at 5.5 µM. 200,000 compounds, 2.6% hits;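 active means activation above the screen-wide mean activation plus 3 SD, cut at about 130% in these data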;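 further: raw ratio to IFN-gamma control signal so 100% means no change and 0% no light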
NF-kB neuron act – compounds increasing NF-kB expression in human neuronal cells | NF-kB reporter expression; active compounds read high | 190,000 compounds, 1.6% hits | fold change at 12.5 µM; in the data active means fold change above about 3.3
APP 5UTR inh – APP translation inhibition; SH-SY5Y APP 5'UTR-luciferase reporter, luminescence; inhibition, % at 2 µM; 190,000 compounds, 0.82% hits; AID 1285;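 active means inhibition above a set limit, derived from the sample mean plus 3 SD, cut at about 45% in these data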
APP 5'UTR act – APP 5'UTR luciferase reporter activation; SH-SY5Y APP 5'UTR luciferase reporter, luminescence; zero percent = DMSO vehicle wells; activation, % at 2 µM; 190,000 compounds, 1% hits;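 active means activation above a set limit, based on mean plus 3 SD of controls, cut at about 140% in these data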
FLuc act counter – firefly luciferase counter-screen for stimulation assays | ATPlite luciferase biochemical, luminescence, 10 min; 0 = ATP-free wells, 1 = DMSO control | activation factor at 10 µM | 200,000 tested, under 10 active | AID 1027;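 active means luciferase activation factor, scaled between plate controls, of at least 2 with compound at 10 µM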
Target sequence (P08659 whole entry, looked up): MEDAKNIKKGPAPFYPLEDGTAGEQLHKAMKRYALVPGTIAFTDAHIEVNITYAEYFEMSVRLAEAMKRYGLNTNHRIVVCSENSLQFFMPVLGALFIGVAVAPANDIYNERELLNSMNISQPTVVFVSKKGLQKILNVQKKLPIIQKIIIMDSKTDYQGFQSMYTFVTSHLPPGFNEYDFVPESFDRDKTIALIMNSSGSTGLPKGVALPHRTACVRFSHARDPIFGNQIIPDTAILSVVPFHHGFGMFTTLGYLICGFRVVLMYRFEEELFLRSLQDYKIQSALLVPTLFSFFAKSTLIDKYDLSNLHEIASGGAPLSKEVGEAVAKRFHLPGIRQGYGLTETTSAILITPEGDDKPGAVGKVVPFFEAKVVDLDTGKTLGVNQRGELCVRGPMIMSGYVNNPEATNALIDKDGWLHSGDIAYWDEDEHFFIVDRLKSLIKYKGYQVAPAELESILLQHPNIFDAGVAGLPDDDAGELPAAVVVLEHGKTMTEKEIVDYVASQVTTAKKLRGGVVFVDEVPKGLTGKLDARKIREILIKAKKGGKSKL
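System: cell-free luciferase reagent; medium: PBS as buffer for the ATP substrate; doses: test compounds dosed from 2 mM stocks in 100% DMSO; incubation: 10 min, room temperature; measured by: luminescence from luciferase reaction; read-out: luciferase activation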
FLuc inhib CS – counter-screen for luciferase assay inhibitors: firefly luciferase inhibition; ATPLite firefly luciferase biochemical luminescence, 10 min; AID 1006; 200,000 compounds, 1.5% hits; P08659; inhibition, % at 10 µM;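 active means inhibition above about 50% when tested at 10 µM, limit read from the data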
Numbers without * were called inactive; . = no result shown.

SMILES | STAT1 activator | NF-kB neuron act | APP 5UTR inh | APP 5'UTR act | FLuc act counter | FLuc inhib CS
Cc1ccnc(NC(=S)NC(=O)c2ccco2)c1 | 130.1* | 4.66* | -149.0 | 149.0* | 0.4 | 61.4*
OCC1(Cc2cccc(F)c2)CCN(Cc2ccc3cccc(F)c3n2)CC1 | 107.8 | 0.95 | -9.1 | 9.1 | 1.1 | -10.5
CC(=NCc1cccc(Cl)c1)c1nc(-c2ccco2)oc1O | 97.8 | 2.22 | -18.1 | 18.1 | 1 | 0.2
CCCC(=O)Nc1ccc(C(=O)N/N=C/c2cccnc2)cc1 | 108.3 | 0.84 | 8.8 | -8.8 | 1 | -1.3
Cc1ccc(C)c(NC(=O)c2ccc3ccccc3n2)c1 | 124.1 | 8.5* | -69.8 | 69.8 | 0.4 | 56.2*
O=C(NC(=S)Nc1ccccn1)c1ccco1 | 132.0* | 2.27 | -99.6 | 99.6 | 0.7 | 28.0
CCN(CC)Cc1c(O)ccc2c(=O)c(-c3ccc4c(c3)OCCO4)coc12 | 99.2 | 0.91 | 13.6 | -13.6 | 1 | 0.5
O=C(Nc1cccc([N+](=O)[O-])c1)Nc1cccc([N+](=O)[O-])c1 | 91.1 | 0.79 | 4.6 | -4.6 | 1 | -1.3
N#C/C(=C/c1ccc(N2CCOCC2)o1)C(=O)NC1CCCCC1 | 119.2 | 1.29 | -12.6 | 12.6 | 0.8 | 16.3
COc1ccc2cc(CCNC(=O)CC(C)(C)C)c(=O)[nH]c2c1 | 100.6 | 1.25 | 20.5 | -20.5 | 1.1 | -8.2
COC(=O)Nc1nn(-c2ccc(OC)cc2)c(=O)c(C#N)c1C | 99.4 | 1.04 | -7.3 | 7.3 | 1 | -3.8
COc1ccc2c(c1)Cc1sc(NC(=O)c3ccccc3)nc1-2 | 133.6* | 1.35 | -29.4 | 29.4 | 1 | 0.7
CC(C)c1nnc(NC(=O)CCCC(=O)O)s1 | 90.2 | 0.94 | -4.4 | 4.4 | 1 | -2.2
COc1ccc(C(=O)Nc2cnc3ccccn3c2=O)cc1 | 139.5* | 2.41 | -72.3 | 72.3 | 0.9 | 13.2
O=C1CCCC/C1=C/Nc1ccc(C(=O)O)cc1 | 100.5 | 1.3 | . | . | 1 | 0.6
CCc1ccc(C2=C/C(=C/c3cccnc3)C(=O)O2)cc1 | 108.4 | 1.4 | -2.4 | 2.4 | 0.7 | 32.0
O=C(Nc1ccc2c(c1)OCCO2)Nc1ccc2c(c1)OCO2 | 71.8 | 6.63* | -173.8 | 173.8* | 0.1 | 93.2*
COc1ccc(CCNC(=O)CSc2nnc(NC(C)=O)s2)cc1OC | 97.2 | 1.13 | 16.8 | -16.8 | 1 | -3.9
COc1cc(N=CC2=C(O)c3ccccc3C2=O)cc(OC)c1 | 147.7* | 1.26 | -24.6 | 24.6 | 1 | -2.5
O=C(NC(=S)Nc1cccnc1Cl)c1ccco1 | 115.1 | 1.03 | -7.4 | 7.4 | 0.4 | 57.9*
COC(=O)C1CCN(C(=O)CCCOc2ccccc2)CC1 | 132.3* | 2.76 | -145.9 | 145.9* | 0.9 | 10.7
COC(=O)/C(=C\Nc1ccccc1N)c1ncc(C(F)(F)F)cc1Cl | 101.4 | 3.3* | -39.8 | 39.8 | 1 | -1.7
Nc1cc2sc(-c3ccc(C(=O)O)cc3)nc2cc1Cl | 107.1 | 3.12 | -102.6 | 102.6 | 0.2 | 76.3*
CCc1nnc(NC(=O)c2cccc(C(=O)Nc3nnc(CC)s3)n2)s1 | 92.0 | 1.12 | 85.0* | -85.0 | 0.9 | 8.8
CCCNC(=S)N1CCC(C(=O)c2ccc(OC)cc2)CC1 | 104.2 | 0.86 | 60.1* | -60.1 | 1.1 | -5.6
SMILES | STAT1 activator | NF-kB neuron act | APP 5UTR inh | APP 5'UTR act | FLuc act counter | FLuc inhib CS
CN(C)c1nc(-c2ccc([N+](=O)[O-])cc2)cs1 | 120.3 | 2.02 | -54.6 | 54.6 | 1 | -1.8
CCCCn1c(/N=C/c2ccc(N(C)C)cc2)nc2ccccc21 | 90.7 | 0.97 | -2.1 | 2.1 | 0.4 | 60.8*
O=C(c1ccccc1)c1ncc(C(F)(F)F)cc1Cl | 101.4 | 0.98 | -1.5 | 1.5 | 1 | -2.7
CN(CCOC(=O)CN1C(=O)c2ccccc2C1=O)C1=NS(=O)(=O)c2ccccc21 | 95.8 | 0.98 | -2.7 | 2.7 | 1.1 | -5.9
COc1ccc(-c2cc(-c3ccc(C)cc3)nc(SCc3nnc(-c4ccccc4)o3)c2C#N)cc1OC | 98.5 | 1.03 | -8.4 | 8.4 | 1 | -2.8
CCN(CC)c1ccc(/C=C/C(=O)C2C(=O)C=C(C)OC2=O)cc1 (configuration not stated) | 137.5* | 1.92 | -164.1 | 164.1* | 0.5 | 49.4
COc1cc(/C=N/NC(=O)c2cccc([N+](=O)[O-])c2)ccc1OCc1ccccc1 | 101.6 | 1.24 | -14.2 | 14.2 | 1 | 1.0
O=C(c1ccc(-c2ccc([N+](=O)[O-])cc2Cl)o1)N1CCOCC1 | 132.8* | 1.9 | -24.6 | 24.6 | 0.9 | 13.6
CCCOC(=O)c1ccc(NC(=O)c2cc(OC)c(OC)c(OC)c2Br)cc1 | 102.9 | 0.84 | 1.3 | -1.3 | 1 | -4.3
O=C(OC(c1ccccc1)c1nccc2ccccc12)c1cc([N+](=O)[O-])cc([N+](=O)[O-])c1 (configuration not stated) | 103.0 | 0.64 | -12.4 | 12.4 | 1 | -3.8
CCN(CC)c1ccc(/C=N/NC(=O)Cc2cccs2)c(O)c1 | 104.5 | 2.13 | 63.8* | -63.8 | 1 | 1.8
C/C(=N\NC(=O)c1c(C)nc2ccccn12)c1ccco1 | 133.5* | 1.92 | -17.6 | 17.6 | 0.9 | 9.3
CCCCn1c(/C=C/c2ccco2)nc2ccccc21 | 93.7 | 2.01 | -9.0 | 9.0 | 0.8 | 19.6
O=C(NCC1CCCO1)C1CCN(C2CCN(C3CCCCCC3)CC2)CC1 (configuration not stated) | 93.0 | 0.94 | 5.3 | -5.3 | 1 | -0.5
Cc1c(CCOC(=O)c2cc([N+](=O)[O-])cc([N+](=O)[O-])c2)sc[n+]1CCCCS(=O)(=O)[O-] | 97.3 | 1.08 | 21.7 | -21.7 | 1.1 | -9.9
COc1ccc(-c2nnc(-c3ccc(N)cc3)o2)cc1 | 140.1* | 5.72* | -79.0 | 79.0 | 0.3 | 68.0*
O=C(Oc1cccnc1)c1ccco1 | 98.3 | 1.21 | 45.7* | -45.7 | 1 | 0.1
O=C(CSc1ncnc2c1nnn2-c1ccc(F)cc1)NCC1CCCO1 (configuration not stated) | 98.5 | 1.11 | 16.4 | -16.4 | 0.8 | 21.6
N#Cc1c(NC(=O)CSc2ncn[nH]2)sc2c1CCCCC2 | 72.8 | 0.37 | 79.3* | -79.3 | 1 | 1.4
CCc1nc2ccc(C(=O)O)cc2nc1CC | 101.7 | 6.07* | -53.4 | 53.4 | 1 | -0.4
CCN(CC)c1ccc(/C=N/NC(=S)NCc2ccccc2)c(O)c1 | 101.9 | 1.09 | 21.8 | -21.8 | 1.1 | -6.2
COc1ccc(C2NN=C(c3ccc(C)cc3)S2)cc1OC (configuration not stated) | 136.1* | 3.48* | -164.2 | 164.2* | 0.2 | 78.9*
CC1CC1C(=O)OCc1cc(=O)n2cc(Br)ccc2n1 (configuration not stated) | 135.6* | 2.13 | -63.3 | 63.3 | 0.9 | 10.8
O=S(Cc1ccc(Br)cc1)Cc1nnc(SCc2ccc(Br)cc2)n1-c1ccccc1 (configuration not stated) | 104.0 | 0.67 | 14.7 | -14.7 | 1.1 | -8.1
COc1ccc(NS(=O)(=O)c2cc(NC(=O)Cn3cnc4c3c(=O)n(C)c(=O)n4C)ccc2C)cc1 | 103.1 | 1.31 | 4.3 | -4.3 | 1 | -4.3
COc1ccc(C(=O)NCC(=O)OCc2ccc(F)cc2)cc1 | 109.0 | 1.01 | -10.0 | 10.0 | 1 | -1.8
CCC(CC)C(=O)Nc1nnc(SCC(=O)NC(C)(C)C)s1 | 97.8 | 1.17 | 4.9 | -4.9 | 1.1 | -5.0
CN(CCC#N)c1ccc(/C=C(\C#N)c2ccccn2)cc1 | 140.7* | 2.92 | -179.9 | 179.9* | 0.1 | 87.6*

Assay outcomes: PubChem BioAssay, several laboratories
